Results: ChEMBL document CHEMBL5385915 (J Med Chem, 2024)
Converted amounts (≈) assume the structure as drawn. The source made the active and inactive calls. No cut-off for these calls is given here.

What was measured:
[1] = system: Mycolicibacterium smegmatis; assay: Antimycobacterial activity against Mycobacterium smegmatis MC(2)155 assessed as reduction in microbial growth incubated for 24 hrs by resazurin dye based assay; format: functional
[2] = Lipophilicity, log P of the compound; format: physicochemical; conditions: octanol/water
[3] = system: Mycobacterium tuberculosis; assay: Bactericidal activity against Mycobacterium tuberculosis H37Rv assessed as reduction in viable count at 96 uM incubated for 14 days by CV-AM staining based flow cytometry analysis; format: functional; conditions: time 14 day
Procedure, shortened: (§1)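 H37Rv from time-kill wells (3–96 μM, 0.1% DMSO vehicle) at each time point, stained in quadruplicate 1 h, 37 °C, dark with 20 μM CV-AM and/or 20 μM Sytox Green; fixed 4% formaldehyde 1 h; flow cytometry (405/488 nm lasers); singlets gated by FSC area/height, quadrant gates P1–P4.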

[4] = system: Corynebacterium glutamicum; assay: Inhibition of mycolic acid biosynthesis in Corynebacterium glutamicum harboring MmpL3 at 0.5 to 5 times MIC incubated for 6 hrs by TLC based autoradiography analysis; format: functional, organism-based
[5] = system: Mycobacterium tuberculosis; assay: Bactericidal activity against Mycobacterium tuberculosis H37Rv assessed as reduction in viable count at 96 uM incubated for 6 days by CV-AM staining based flow cytometry analysis; format: functional; conditions: time 6 day; procedure, shortened: as §1
[6] = system: Mycobacterium tuberculosis; assay: Bactericidal activity against Mycobacterium tuberculosis H37Rv incubated for 6 to 10 days by time kill assay; format: functional, organism-based; conditions: dose <= 96.0 µM, time 6-10 day
Procedure, shortened: (§2)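 Time-kill: 2-fold dilutions 96–3 μM in CMM MOD2, 0.1% DMSO vehicle; start 1×10^6 CFU/mL, 37 °C, 200 rpm; sampled days 0, 2, 6, 10, 14; 10-fold dilutions spotted in triplicate on 7H10, counted after 3 weeks; three biological repeats; factorial ANOVA with Tukey post hoc.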

[7] = system: Mycolicibacterium smegmatis; assay: Inhibition of macromolecule biosynthesis in Mycobacterium smegmatis assessed as reduction in incorporation of [3H]-thymidine in DNA at 0.75 times MIC incubated for 36 hrs; format: functional, organism-based
[8] = system: Corynebacterium glutamicum; assay: Inhibition of mycolic acid biosynthesis in Corynebacterium glutamicum pks13 at 0.5 to 5 times MIC incubated for 6 hrs by TLC based autoradiography analysis; format: functional, organism-based
[9] = system: Mycolicibacterium smegmatis; assay: Inhibition of macromolecule biosynthesis in Mycobacterium smegmatis assessed as reduction in incorporation of [3H]-leucine in protein at 0.75 times MIC incubated for 36 hrs; format: functional, organism-based
[10] = system: Mycolicibacterium smegmatis; assay: Inhibition of macromolecule biosynthesis in Mycobacterium smegmatis assessed as reduction in incorporation of [3H]-diaminopimelic acid in peptidoglycan at 1 times MIC incubated for 6 hrs; format: functional, organism-based
[11] = system: Mycolicibacterium smegmatis; assay: Inhibition of cell wall biosynthesis in Mycobacterium smegmatis assessed as reduction in trehalose dimycolate accumulation at 0.5 to 5 times MIC incubated for 6 hrs in presence of [14C]acetate by alpha-napthol staining based TLC analysis; format: functional, organism-based
[12] = system: Mycolicibacterium smegmatis; assay: Inhibition of mycolic acid biosynthesis in Mycobacterium smegmatis at 5 times MIC incubated for 12 hrs in presence of [14C]acetate by TLC based autoradiography analysis; format: functional, organism-based
[13] = system: Mycobacterium tuberculosis; assay: Bactericidal activity against Mycobacterium tuberculosis H37Rv assessed as reduction in viable count at 48 uM incubated for 6 days by sytox green staining based flow cytometry analysis; format: functional; conditions: time 6 day; procedure, shortened: as §1
[14] = system: Corynebacterium glutamicum; assay: Inhibition of mycolic acid biosynthesis in Corynebacterium glutamicum at 0.5 to 5 times MIC incubated for 6 hrs by TLC based autoradiography analysis; format: functional, organism-based
[15] = system: Mycobacterium tuberculosis; assay: Bactericidal activity against Mycobacterium tuberculosis H37Rv assessed as reduction in viable count at 48 uM incubated for 14 days by sytox green staining based flow cytometry analysis; format: functional; conditions: time 14 day; procedure, shortened: as §1
[16] = system: Mycobacterium tuberculosis; assay: Bactericidal activity against Mycobacterium tuberculosis H37Rv assessed as reduction in bacterial count at […] uM incubated for 14 days by time kill assay; format: functional; conditions: time 14 day; procedure, shortened: as §2
[17] = system: Mycolicibacterium smegmatis; assay: Inhibition of macromolecule biosynthesis in Mycobacterium smegmatis assessed as reduction in incorporation of [3H]-uridine in RNA at 0.75 times MIC incubated for 36 hrs; format: functional, organism-based
[18] = system: Mycobacterium tuberculosis; assay: Bactericidal activity against Mycobacterium tuberculosis H37Rv assessed as reduction in bacterial count at […] uM incubated for 6 days by time kill assay; format: functional; conditions: time 6 day; procedure, shortened: as §2
[19] = system: Mycolicibacterium smegmatis; assay: Inhibition of cell wall biosynthesis in Mycobacterium smegmatis assessed as reduction in trehalose monomycolate accumulation at 0.5 to 5 times MIC incubated for 6 hrs in presence of [14C]acetate by MPA staining based TLC analysis; format: functional, organism-based
[20] = Metabolic stability in mouse hepatocyte assessed as intrinsic clearance measured upto 60 mins […] by LC-MS/MS analysis; format: ADME, cell-based; conditions: hepatocytes, 1 h
Procedure, shortened: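 Mouse hepatocytes at 0.5 × 10^6 cells/mL incubated with 1 μM compound at 37 °C, sampled at 0, 10, 20, 30, 45 and 60 min. Disappearance with and without hepatocytes measured by LC-MS/MS; output is mean CLint and t1/2. Duplicate per compound, with up to three species-specific controls.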

[21] = system: Mycobacterium tuberculosis; assay: Bactericidal activity against Mycobacterium tuberculosis H37Rv assessed as reduction in viable count at 96 uM incubated for 14 days by sytox green staining based flow cytometry analysis; format: functional, organism-based; conditions: time 14.0 day; procedure, shortened: as §1
[22] = system: Mycobacterium tuberculosis; assay: Bactericidal activity against Mycobacterium tuberculosis H37Rv assessed as reduction in viable count at 96 uM incubated for 10 days by CV-AM staining based flow cytometry analysis; format: functional; conditions: time 10 day; procedure, shortened: as §1
[23] = system: Mycobacterium tuberculosis; assay: Antitubercular activity against drug-sensitive Mycobacterium tuberculosis H37Rv assessed as inhibition of bacterial growth measured for 7 days by REMA analysis; format: functional; conditions: 168 h, time 7 day
Procedure, shortened: (§3)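 REMA: 2-fold dilutions in CMM MOD2 medium, wells inoculated at 1×10^6 CFU/mL, 7 days at 37 °C with 200 rpm agitation; resazurin (0.02% w/v in PBS pH 7.4, 5% Tween 80) then 6 h at room temperature; OD570 vs vehicle; MIC99 by modified Gompertz function; three biological replicates.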

[24] = system: Mycobacterium tuberculosis; assay: Antitubercular activity against drug-sensitive Mycobacterium tuberculosis H37Rv pTYOK assessed as inhibition of bacterial growth measured upto 3 days by luminometer based analysis; format: functional; conditions: 72 h, time <= 3 day
[25] = Efflux ratio of permeability across basolateral to apical side over apical to basolateral side in human Caco-2 cells incubated for 2 hrs by LC-MS/MS analysis; format: ADME, cell-based
[26] = Metabolic stability in mouse liver microsome assessed as intrinsic clearance measured upto 30 mins in presence of NADPH by LC-MS/MS analysis; format: ADME; conditions: liver microsomes, read-out: CLH
Procedure, shortened: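 1 μM compound with 0.5 mg/mL mouse liver microsomes, with or without NADPH (1 mM), 37 °C, sampled at 0, 5, 10, 15 and 30 min. Parent loss followed by LC-MS/MS, giving mean CLint and t1/2. Two replicates per compound; up to three species-specific control compounds included.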

[27] = system: Mycobacterium tuberculosis; assay: Antitubercular activity against Mycobacterium tuberculosis 1192/015 assessed as inhibition of bacterial growth measured for 7 days by REMA analysis; format: functional; conditions: 1192/015, 168 h, time 7 day; procedure, shortened: as §3
[28] = Kinetic solubility in pH 7.4 PBS incubated for 5 mins by UV-spectrophotometry analysis; format: physicochemical; conditions: read-out: Kinetic_solubility
Procedure, shortened: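 Compounds from 10 mM DMSO stock diluted in PBS pH 7.4 to a seven-point series (0.2–100 μM), final DMSO 1%, shaken 5 min at 25 °C. Turbidity read by UV at 620 nm; Log_S converted to solubility as S = 10^LogS. Nicardipine control; triplicate.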

[29] = system: Mycobacterium tuberculosis; assay: Bactericidal activity against Mycobacterium tuberculosis H37Rv assessed as reduction in viable count at 48 uM incubated for 10 days by CV-AM staining based flow cytometry analysis; format: functional; conditions: time 10 day; procedure, shortened: as §1
[30] = system: Mycobacterium tuberculosis; assay: Bactericidal activity against Mycobacterium tuberculosis H37Rv assessed as reduction in viable count at 48 uM incubated for 14 days by CV-AM staining based flow cytometry analysis; format: functional; conditions: time 14 day; procedure, shortened: as §1
[31] = system: HepG2; assay: Cytotoxicity against human HepG2 cells assessed as reduction in cell viability incubated for 24 hrs in presence of galactose by MTT assay; format: functional, cell-based; conditions: HepG2, 24 h
[32] = system: HepG2; assay: Cytotoxicity against human HepG2 cells assessed as reduction in cell viability incubated for 24 hrs in presence of glucose by MTT assay; format: functional, cell-based; conditions: HepG2, 24 h
[33] = system: Mycolicibacterium smegmatis; assay: Inhibition of cell wall biosynthesis in Mycobacterium smegmatis assessed as formation of cytoplasmic membrane phospholipids at 0.5 to 5 times MIC incubated for 6 hrs in presence of [14C]acetate by TLC based autoradiography analysis; format: functional, organism-based
[34] = system: Mycobacterium tuberculosis; assay: Bactericidal activity against Mycobacterium tuberculosis H37Rv assessed as reduction in viable count at 48 uM incubated for 6 days by CV-AM staining based flow cytometry analysis; format: functional; conditions: time 6 day; procedure, shortened: as §1

## Brc1ccccc1CN1[C@H](CN2CCCC2)C[C@@H]1c1ccccc1 (racemic)
[1]
  MIC99: 30.5 µM
[2]
  logP: 4.84

## Clc1cc(Cl)cc([C@H]2C[C@@H](CN3CCCC3)N2Cc2ccccc2Br)c1 (racemic)
[1]
  MIC99: 14 µM
[2]
  logP: 6.05

## COCCNC[C@@H]1C[C@H](c2ccc(OC(F)(F)F)cc2)N1Cc1ccccc1OC(F)(F)F (racemic)
[1]
  MIC99: 29 µM
[2]
  logP: 6.1

## CNC[C@@H]1C[C@H](c2ccc(OC(F)(F)F)cc2)N1Cc1ccccc1OC(F)(F)F (racemic)
[3]
  Activity: 0.011%
[4]
  inhibition: Active
[5]
  Activity: 0.043%
[6]
  Activity: Dose-Dependent Effect
[7]
  inhibition: inactive
[8]
  inhibition: Active
[9]
  inhibition: inactive
[10]
  inhibition: Active
[11]
  inhibition: Active
[12]
  inhibition: Active
[13]
  Activity: 0.027%
[14]
  inhibition: Active
[15]
  Activity: 0.068%
[16]
  Activity: 3.99 log10CFU/ml
[17]
  inhibition: inactive
[18]
  Activity: 3.28 log10CFU/ml
[19]
  inhibition: Active
[20]
  intrinsic clearance (CLint): < 60 µL/min/mg
[21]
  Activity: Active
[22]
  Activity: 0.08%
[2]
  logP: 6.14

## C#CCNC[C@@H]1C[C@H](c2cc(Br)cc(Br)c2)N1Cc1ccccc1Br (racemic)
[1]
  MIC99: 100 µM
[2]
  logP: 5.82

## CC(C)NC[C@@H]1C[C@H](c2ccccc2)N1Cc1ccccc1OC(F)(F)F (racemic)
[1]
  MIC99: 87 µM
[2]
  logP: 5.49

## FC(F)(F)c1cc([C@H]2C[C@@H](CN3CCCC3)N2Cc2ccccc2Br)cc(C(F)(F)F)c1 (racemic)
[4]
  inhibition: Active
[23]
  MIC99: 3.3 µM (≈ 1.72 µg/mL)
[8]
  inhibition: Active
[24]
  MIC50: 6.9 µM (≈ 3.6 µg/mL)
[25]
  efflux ratio at 2 h: < 1
[26]
  microsomal CLint: > 150 µL/min/mg
[1]
  MIC99: 26 µM
[27]
  MIC99: 19.1 µM (≈ 9.96 µg/mL)
[20]
  intrinsic clearance (CLint): < 60 µL/min/mg
[2]
  logP: 6.6

## CN(C)C[C@@H]1C[C@H](c2cc(Br)cc(Br)c2)N1Cc1ccccc1Br (racemic)
[1]
  MIC99: 80 µM
[2]
  logP: 5.97

## FC(F)(F)Oc1ccc([C@H]2C[C@@H](CN3CCCC3)N2Cc2ccccc2OC(F)(F)F)cc1 (racemic)
[4]
  inhibition: Active
[8]
  inhibition: Active
[25]
  efflux ratio at 2 h: < 1
[28]
  solubility kinetic at 5 min: 7 µM (≈ 3.32 µg/mL)
[26]
  microsomal CLint: > 150 µL/min/mg
[20]
  intrinsic clearance (CLint): < 60 µL/min/mg
[2]
  logP: 6.93

## COc1ccc([C@H]2C[C@@H](CN3CCCC3)N2Cc2ccccc2Br)cc1 (racemic)
[2]
  logP: 4.68

## CC(C)NC[C@@H]1C[C@H](c2ccc(OC(F)(F)F)cc2)N1Cc1ccccc1OC(F)(F)F (racemic)
[1]
  MIC99: 23 µM
[2]
  logP: 6.92

## Brc1cc(Br)cc([C@H]2C[C@@H](CN3CCCC3)N2Cc2ccccc2Br)c1 (racemic)
[29]
  Activity: 0.065%
[30]
  Activity: 0.066%
[4]
  inhibition: Active
[6]
  Activity: Dose-Dependent Effect
[31]
  IC50: > 100 µM
[8]
  inhibition: Active
[32]
  IC50: > 100 µM
[33]
  inhibition: Active
[34]
  Activity: 0.067%
[26]
  microsomal CLint: > 150 µL/min/mg
[16]
  Activity: 1.9 log10CFU/ml
[18]
  Activity: 0.79 log10CFU/ml
[20]
  intrinsic clearance (CLint): < 60 µL/min/mg
[21]
  Activity: Active

## FC(F)(F)c1ccc(C2CCN(C[C@@H]3C[C@H](c4ccccc4)N3Cc3ccccc3Br)CC2)cc1 (racemic)
[1]
  MIC99: 100 µM
[2]
  logP: 7.58

## CC(C)NC[C@@H]1C[C@H](c2ccc(OC(F)(F)F)cc2)N1Cc1ccccc1Br (racemic)
[1]
  MIC99: 23 µM
[2]
  logP: 6.26

## CC(C)NC[C@@H]1C[C@H](c2ccccc2)N1Cc1ccccc1Br (racemic)
[1]
  MIC99: 94 µM
[2]
  logP: 4.82

## FC(F)(F)Oc1ccc(C2CCN(C[C@@H]3C[C@H](c4ccccc4)N3Cc3ccccc3Br)CC2)cc1 (racemic)
[1]
  MIC99: 100 µM
[2]
  logP: 8.14
